High-throughput results: PubChem, Johns Hopkins Ion Channel Center
Compounds with a hit are over-represented: about 3.5% of the library has one in this group of screens.
MrgX1 agonist: agonists of human MrgX1 receptor, primary screen, HEK293 cells, Fluo-4 calcium flux; Mas-related G-protein coupled receptor member X1 (Homo sapiens), Q96LB2; Fluo-4 calcium fluorescence, agonist mode; active compounds read high; actives 0.44% (n = 310,000); B-score at 10 µM;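 active = calcium response B-score plate-corrected fluorescence ratio at least 3 library SD, with starting fluorescence B-score inside 5 SD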
Target sequence (Q96LB2 whole entry, looked up): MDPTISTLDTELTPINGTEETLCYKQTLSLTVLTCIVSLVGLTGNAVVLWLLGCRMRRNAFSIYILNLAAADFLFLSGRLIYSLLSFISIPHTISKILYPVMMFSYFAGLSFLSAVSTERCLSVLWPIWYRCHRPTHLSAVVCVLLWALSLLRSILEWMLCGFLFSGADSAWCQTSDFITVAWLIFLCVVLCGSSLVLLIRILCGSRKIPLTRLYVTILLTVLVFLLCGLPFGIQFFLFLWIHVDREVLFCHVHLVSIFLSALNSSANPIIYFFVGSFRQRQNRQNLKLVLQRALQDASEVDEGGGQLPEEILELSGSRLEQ
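Material – MrgX1-expressing HEK293 cells · Input – 15,000 cells seeded per well · Dosing – compound as first of three additions · Times – overnight seeding, then 1 h dark dye loading · Measured by – kinetic Fluo-4 NW fluorescence of intracellular calcium · Read-out – B-scored fluorescence response ratio · Benchmarks – positive and negative control wells on each plate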
MrgX1 allo act: positive allosteric modulators of MrgX1, primary screen, HEK293 cells, Fluo-4 calcium flux | AID 588675, 2011 | B-score at 10 µM | actives 0.63% (n = 310,000) | FDSS; active compounds read high;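 active = plate-corrected calcium response at least 3 library SD above typical, normal starting fluorescence, not activating the receptor alone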;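 note: compound read alongside a low EC10 to EC30 dose of BAM8-22 agonist; peak minus trough fluorescence over baseline measured at the second addition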
RGS4 inh: RGS4 inhibitors, primary screen, cell-based, HEK293 M3R inducible RGS4, calcium flux. Fluo-4 calcium flux; active compounds read high; triggered by carbachol at its EC20. B-score at 10 µM. actives 0.45% (n = 310,000). AID 463165, 2010;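 active = B-score, a plate-corrected calcium signal, over three deviations above library mean, with baseline fluorescence within five deviations of library mean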;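 note: RGS4 expression induced by doxycycline in cells with stable M3 receptor; B-score is computed from the integrated fluorescence ratio over baseline after carbachol; higher B-score means a larger calcium signal and so more RGS4 inhibition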
Target sequence (P49798 whole entry, looked up): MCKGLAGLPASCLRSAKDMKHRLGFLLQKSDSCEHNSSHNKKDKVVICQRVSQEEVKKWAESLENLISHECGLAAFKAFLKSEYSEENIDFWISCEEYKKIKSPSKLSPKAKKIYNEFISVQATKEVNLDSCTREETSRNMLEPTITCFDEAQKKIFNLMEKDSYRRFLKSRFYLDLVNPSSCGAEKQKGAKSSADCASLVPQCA
RGS4 pot: RGS4 potentiators or activators, primary screen, cell-based, HEK293 M3R inducible RGS4, calcium flux; carbachol calcium flux Fluo4; active compounds read low; B-score at 10 µM; actives 0.92% (n = 310,000); AID 463111, 2010;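 active = B-score of the integrated calcium signal more than 4 SD below the library mean, with starting fluorescence not abnormally high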;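 note: negative B-score means reduced calcium response which marks RGS4 activation or potentiation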
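Assay system: Inducible-RGS4 HEK293 cells carrying M3 receptor | Schedule: Compound preincubation 20 min at room temperature before agonist | Signal: Kinetic calcium fluorescence imaging with Fluo4-AM dye, 2 µM | Read-out basis: B score from integrated fluorescence ratio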
MrgX1 antagonist: antagonists of human MrgX1 receptor, primary screen, HEK293 cells, Fluo-4 calcium flux. B-score at 10 µM. AID 588676, 2011. Mas-related G-protein coupled receptor member X1 (Homo sapiens), Q96LB2. BAM8-22 antagonism; active compounds read low. actives 1.3% (n = 310,000);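 active = calcium-response B-score plate-corrected more than 3 library SD below zero, starting fluorescence within 5 deviations, no agonist response on first addition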;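 note: peak minus trough fluorescence over baseline after final BAM8-22 challenge near maximal dose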
RGS4 block valid: enhanced carbachol calcium response, M3R/RGS4 cells, RGS4 inhibitor project, cell-based, validation screen, HEK293 M3R/RGS4, calcium flux | shares compounds with RGS4 inh | carbachol calcium Fluo-4 fluorescence; carbachol added at its EC20; 0 = buffer wells, 100 = carbachol control | calcium response, % at 10 µM | actives 65% (n = 1,700);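 active = duplicate-averaged calcium response above the buffer-only control mean plus 5 SD of those controls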;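 note: integrated fluorescence ratio F max minus min over baseline F0; higher response in RGS4-induced cells means RGS4 inhibition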
RGS4 uninduced: carbachol calcium response in non-induced M3R cells, confirmation, counter-screen for RGS4 inhibitor project, cell-based, HEK293 M3R; shares compounds with RGS4 inh; carbachol calcium Fluo-4; submaximal (EC20) carbachol stimulus; buffer wells 0%, carbachol control wells 100%; activity (percent), % at 10 µM; actives 20% (n = 1,900); AID 493000, 2010; call rule not given here;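 note: RGS4 induction absent so cells express M3R without RGS4; higher means more calcium signal and flags a non-specific hit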
RGS4 inh ctr2: signal in non-induced cells without carbachol, RGS4 inhibitor counter-screen | shares compounds with RGS4 inh | HEK293 M3R/RGS4 non-induced, Fluo-4 calcium, no carbachol; normalised: buffer wells 0%, carbachol wells 100% | calcium response (agonist-mode artifact), % at 10 µM | actives 22% (n = 1,900) | AID 493001;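 active = duplicate-averaged calcium rise in uninduced cells above buffer wells' mean plus 5 SD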
Starred values were filed as active, the others as inactive; i = inactive; . = not tested or not shown.

SMILES	MrgX1 agonist	MrgX1 allo act	RGS4 inh	RGS4 pot	MrgX1 antagonist	RGS4 block valid	RGS4 uninduced	RGS4 inh ctr2
Cc1ccc(-n2nc3c(=O)n(CC(=O)NCc4ccccc4Cl)nc(C)c3c2C)cc1	i	i	i	i	i	.	.	.
Cc1[nH]n(-c2ncc(-c3ccccc3)s2)c(=O)c1C(c1ccc(Br)cc1)C(C#N)C#N (stereo not drawn)	i	i	16*	i	-6.8*	50%*	i	51%*
Cc1ccc(-n2nc3c(=O)n(CC(=O)NCc4cccs4)nc(C)c3c2C)cc1	i	i	4.9*	i	i	i	i	i
CC1(C)CC(=O)C(C(C2=C(O)CC(C)(C)CC2=O)c2ccc(Br)s2)C(=O)C1 (stereo not drawn)	i	i	18*	i	i	88%*	i	74%*
Cc1nc(C(=O)Nc2ccc(Cl)cc2Cl)nn1-c1cc(OC(C)C)c(Cl)cc1Cl	i	i	i	i	i	.	.	.
C=CCn1c(=O)/c(=C/c2ccc(Cl)cc2)s/c1=C(/C#N)c1nnc2n1CCCCC2	i	i	i	i	i	.	.	.
Cc1sc(/C=C2\C(=O)ON=C2c2ccccc2)cc1Br	i	i	i	i	i	.	.	.
Cc1ccccc1/C=C/c1nc2ccccc2c(=O)n1CCc1ccccc1	i	i	i	i	i	.	.	.
Cc1ccc(/C=C/C(=O)NCCc2cccc(Cl)c2)o1	i	i	6.9*	i	i	24%*	i	i
COc1cc(/C=C/C(=O)c2ccc(O)cc2)ccc1OCC#N	i	i	4.7*	i	i	10%*	i	i
CN(CCOC(=O)c1ccc2c(c1)OCCO2)C(C)(C)C	i	i	i	i	i	.	.	.
COc1ccc(-c2nc3n(c(=O)c2C#N)CCS3)cc1OC	i	i	i	i	i	.	.	.
C=CCc1c(C)c(C#N)c2nc3ccccc3n2c1NCCN(C)C	i	i	i	i	i	.	.	.
Nc1cccc(C(=O)OCC(=O)Nc2cccc3c2C(=O)c2ccccc2C3=O)c1	i	i	4.9*	i	i	5.0%*	i	14%*
COc1ccc(NC(=O)/C(Cl)=C(/Cl)S(=O)Cc2ccccc2)cn1 (stereo not drawn)	i	i	27*	i	i	46%*	i	i
COc1c(Cl)cnn(-c2ccccc2)c1=O	i	i	i	i	i	.	.	.
COc1ccccc1/C=N/NC(=O)CC(=O)NCc1ccccc1	i	i	i	i	i	.	.	.
C#CCSc1nnc(-c2ccc(C)cc2)o1	i	i	i	i	i	.	.	.
CCC(C)Oc1ccc(/C=C/c2[nH]c(=O)[nH]c(=O)c2[N+](=O)[O-])cc1OC (stereo not drawn)	i	i	5.6*	i	i	10%*	i	76%*
FC(F)(F)c1cccc(-c2nn[nH]n2)c1	i	i	4.8*	i	i	i	i	i
CCOC(=O)C1CCN(Cc2cc(=O)n3c(-c4ccccc4)csc3n2)CC1	i	i	i	i	i	.	.	.
CN(C)c1ccc(C(C[N+](=O)[O-])c2c(N)n(C)c(=O)n(C)c2=O)c(F)c1C#N (stereo not drawn)	31*	i	22*	i	i	62%*	i	i
COc1ccc(C2CC(=O)C3=C(C2)Nc2ncnn2C3c2ccccc2C)c(OC)c1 (stereo not drawn)	i	i	i	i	i	.	.	.
O=C(O)c1ccc(N2CCN(c3ccc(Cl)cc3)CC2)c([N+](=O)[O-])c1	i	i	5*	i	i	7.5%*	i	i
CCOc1cc(CNc2ccc3[nH]c(=O)[nH]c3c2)ccc1OCC(=O)NC(C)(C)C	i	i	i	i	i	.	.	.
SMILES	MrgX1 agonist	MrgX1 allo act	RGS4 inh	RGS4 pot	MrgX1 antagonist	RGS4 block valid	RGS4 uninduced	RGS4 inh ctr2
O=C1N2CCCc3cccc(c32)C12Nc1ccccc1S2 (stereo not drawn)	.	.	i	i	.	.	.	.
COc1ccc(/C=N/NC(=O)c2ccc3c(c2)OCCO3)cc1[N+](=O)[O-]	i	i	i	i	i	.	.	.
Nc1cc(Cl)ccc1Oc1ccc(Cl)cc1	i	i	i	i	i	.	.	.
Cc1ccc(S(=O)(=O)NCC2CCCO2)cc1[N+](=O)[O-] (stereo not drawn)	i	i	i	i	i	.	.	.
COc1ccc2ccccc2c1/C=N\NC(=O)c1cccnc1	i	i	i	i	i	.	.	.
O=C1CCC(=O)N1OCCOc1ccc2c(c1)CCC2	i	i	i	i	i	.	.	.
CCOc1ccc(-c2c(C(=O)N/N=C/c3ccc(OC(C)C)cc3)nnn2-c2nonc2N)cc1	i	i	i	i	i	.	i	i
COc1ccc2c(c1)CCCN2S(=O)(=O)c1ccc(Cl)cc1	i	i	i	i	i	.	.	.
CC(C)N(CC#CCC(O)(c1ccccc1)c1ccccc1)C(C)C	i	i	i	i	i	.	.	.
NC(=O)Cc1nc2scc(-c3ccccc3)c2c(=O)[nH]1	i	i	i	i	i	.	.	.
O=C(O)CCCCCN1C(=O)/C(=C\c2ccc(-c3ccc(Cl)cc3)o2)SC1=S	i	i	36*	-11*	i	44%*	i	48%*
CCOc1ccc(C(=O)CC(Sc2ccc(C)cc2)C(=O)O)cc1 (stereo not drawn)	i	i	i	i	i	i	i	i
S=c1[nH]nc(-c2ccncc2)n1/N=C/c1cn(-c2ccccc2)nc1-c1ccccc1	i	i	7.8*	i	i	12%*	41%*	i
S=c1[nH]nc(-c2cc(-c3ccsc3)n[nH]2)n1-c1cccc2ccccc12	i	i	6.1*	i	i	11%*	i	i
